Measured values from ChEMBL document CHEMBL1255502, “A nonazole CYP51 inhibitor cures Chagas' disease in a mouse model of acute infection” (Antimicrob Agents Chemother, 2010).
Calls of active or inactive are those of the source. The calls are words filed in the database; no cut-off is given here.

Columns and labels:
[1] = target: Sterol 14-alpha demethylase (Trypanosoma cruzi (strain CL Brener)) (UniProt Q7Z1V1); assay: Inhibition of sterol 14-alpha-demethylase in Trypanosoma cruzi amastigotes infected in BESM cells assessed as accumulation of lanosterol and eburicol precursors at 5 uM after 72 hrs; assay type: cell-based
Chain of Sterol 14-alpha demethylase (Trypanosoma cruzi (strain CL Brener)) (Q7Z1V1 whole entry, looked up, the tested form may be a part): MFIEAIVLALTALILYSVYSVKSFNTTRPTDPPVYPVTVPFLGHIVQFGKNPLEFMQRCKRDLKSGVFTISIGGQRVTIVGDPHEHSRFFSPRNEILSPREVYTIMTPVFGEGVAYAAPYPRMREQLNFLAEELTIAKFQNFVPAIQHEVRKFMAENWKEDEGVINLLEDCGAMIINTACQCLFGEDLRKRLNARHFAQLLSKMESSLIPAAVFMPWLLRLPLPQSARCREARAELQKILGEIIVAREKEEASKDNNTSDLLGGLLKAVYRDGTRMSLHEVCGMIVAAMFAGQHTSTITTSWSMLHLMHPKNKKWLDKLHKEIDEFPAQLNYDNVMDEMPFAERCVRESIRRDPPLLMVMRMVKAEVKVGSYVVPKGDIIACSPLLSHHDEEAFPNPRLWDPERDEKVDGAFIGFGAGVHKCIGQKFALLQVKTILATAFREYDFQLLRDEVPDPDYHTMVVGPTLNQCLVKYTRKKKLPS
In short: (§1)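 T. cruzi CA-I/72 amastigotes were grown in BESM cells in RPMI 1640 with 5% heat-inactivated FCS at 37°C under 5% CO2. Monolayers were infected for 24 h, then the medium was replaced with 5 μM compound or DMSO; noninfected BESM cells served as a control. Lipids were extracted with chloroform, TMS-derivatized with BSTFA for 2 h, and sterols identified by GC-MS from [M−90]+ and [M+73]+ ions.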

[2] = target: Sterol 14-alpha demethylase (Trypanosoma cruzi (strain CL Brener)) (UniProt Q7Z1V1); assay: Inhibition of sterol 14-alpha-demethylase in Trypanosoma cruzi amastigotes infected in BESM cell assessed as appearance of large autophagic vesicles at 0.25 uM after 48 hrs by electron microscopy; assay type: cell-based
[3] = target: Sterol 14-alpha demethylase (Trypanosoma cruzi (strain CL Brener)) (UniProt Q7Z1V1); assay: Inhibition of sterol 14-alpha-demethylase in Trypanosoma cruzi amastigotes infected in BESM cells assessed as reduction in episterol content at 5 uM after 72 hrs; assay type: cell-based; in short: as §1
[4] = target: Sterol 14-alpha demethylase (Trypanosoma cruzi (strain CL Brener)) (UniProt Q7Z1V1); assay: Inhibition of sterol 14-alpha-demethylase in Trypanosoma cruzi epimastigotes infected in BESM cell assessed as abnormalities in nuclear membrane at 0.25 uM after 72 hrs by electron microscopy; assay type: cell-based
[5] = target: Sterol 14-alpha demethylase (Trypanosoma cruzi (strain CL Brener)) (UniProt Q7Z1V1); assay: Inhibition of sterol 14-alpha-demethylase in Trypanosoma cruzi epimastigotes infected in BESM cells assessed as reduction in fecosterol content at 5 uM after 72 hrs; assay type: cell-based
In short: (§2)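 Log-phase epimastigotes were grown axenically in BHT medium (fetal bovine serum, brain heart infusion) and exposed to 5 μM compound for 72 h, with untreated parasites as the control. Pellets were washed in PBS, extracted in chloroform for 24 h at room temperature, BSTFA-derivatized, and sterols were analysed by GC-MS on a DB5-MS column (200→300°C at 15°C/min).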

[6] = target: Sterol 14-alpha demethylase (Trypanosoma cruzi (strain CL Brener)) (UniProt Q7Z1V1); assay: Inhibition of sterol 14-alpha-demethylase in Trypanosoma cruzi epimastigotes infected in BESM cells assessed as reduction in episterol content at 5 uM after 72 hrs; assay type: cell-based; in short: as §2
[7] = target: Sterol 14-alpha demethylase (Trypanosoma cruzi (strain CL Brener)) (UniProt Q7Z1V1); assay: Inhibition of sterol 14-alpha-demethylase in Trypanosoma cruzi epimastigotes infected in BESM cell assessed as abnormalities in nuclear DNA at 0.25 uM after 72 hrs by electron microscopy; assay type: cell-based
[8] = target: Sterol 14-alpha demethylase (Trypanosoma cruzi (strain CL Brener)) (UniProt Q7Z1V1); assay: Inhibition of sterol 14-alpha-demethylase in Trypanosoma cruzi amastigotes infected in BESM cell assessed as cell death at 0.25 uM after 72 hrs by electron microscopy
[9] = target: Sterol 14-alpha demethylase (Trypanosoma cruzi (strain CL Brener)) (UniProt Q7Z1V1); assay: Inhibition of sterol 14-alpha-demethylase in Trypanosoma cruzi amastigotes infected in BESM cells assessed as reduction in fecosterol content at 5 uM after 72 hrs; assay type: cell-based; in short: as §1
[10] = target: Sterol 14-alpha demethylase (Trypanosoma cruzi (strain CL Brener)) (UniProt Q7Z1V1); assay: Inhibition of sterol 14-alpha-demethylase in Trypanosoma cruzi amastigotes infected in BESM cell assessed as abnormalities in nuclear membrane at 0.25 uM after 72 hrs by electron microscopy; assay type: cell-based
[11] = target: Sterol 14-alpha demethylase (Trypanosoma cruzi (strain CL Brener)) (UniProt Q7Z1V1); assay: Inhibition of sterol 14-alpha-demethylase in Trypanosoma cruzi epimastigotes infected in BESM cells assessed as accumulation of lanosterol and eburicol precursors at 5 uM after 72 hrs; assay type: cell-based; in short: as §2
[12] = target: Sterol 14-alpha demethylase (Trypanosoma cruzi (strain CL Brener)) (UniProt Q7Z1V1); assay: Inhibition of sterol 14-alpha-demethylase in Trypanosoma cruzi amastigotes infected in BESM cell assessed as blebbing of the cell membrane at 0.25 uM after 48 hrs by electron microscopy; assay type: cell-based
[13] = target: Sterol 14-alpha demethylase (Trypanosoma cruzi (strain CL Brener)) (UniProt Q7Z1V1); assay: Inhibition of sterol 14-alpha-demethylase in Trypanosoma cruzi epimastigotes infected in BESM cell assessed as cell death at 0.25 uM after 72 hrs by electron microscopy; assay type: cell-based
[14] = target: Sterol 14-alpha demethylase (Trypanosoma cruzi (strain CL Brener)) (UniProt Q7Z1V1); assay: Inhibition of sterol 14-alpha-demethylase in Trypanosoma cruzi epimastigotes infected in BESM cell assessed as effect on cell division at 0.25 uM after 72 hrs by electron microscopy; assay type: cell-based
[15] = target: Sterol 14-alpha demethylase (Trypanosoma cruzi (strain CL Brener)) (UniProt Q7Z1V1); assay: Inhibition of sterol 14-alpha-demethylase in Trypanosoma cruzi amastigotes infected in BESM cell assessed as abnormalities in nuclear DNA at 0.25 uM after 72 hrs by electron microscopy; assay type: cell-based
[16] = target: Sterol 14-alpha demethylase (Trypanosoma cruzi (strain CL Brener)) (UniProt Q7Z1V1); assay: Inhibition of sterol 14-alpha-demethylase in Trypanosoma cruzi amastigotes infected in BESM cell assessed as swelling of nuclear membrane at 0.25 uM after 48 hrs by electron microscopy; assay type: cell-based
Trypanosoma cruzi [17] = assay: Antimicrobial activity against Trypanosoma cruzi infected in C3H mouse at 50 mg/kg, ip BID administered 24 hrs post infection measured after 12 days; assay type: functional, organism-based; parameters: dose 50 mg/kg
In short: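 Female C3H mice (7–8 weeks, 17.5–18.0 g, five per group) infected i.p. with 10⁶ tissue-culture trypomastigotes of T. cruzi CA-I/72. The cruzain cysteine-protease inhibitor was given from 24 h postinfection: i.p. in 100 μl of 30% DMSO–70% ddH₂O, twice daily for 30 days. An untreated infected group served as control. Clinical signs (ascites, hind-leg weakness) were assessed at day 12 postinfection.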

[18] = target: Sterol 14-alpha demethylase (Trypanosoma cruzi (strain CL Brener)) (UniProt Q7Z1V1); settings: BESM, 10 uM
[19] = target: Sterol 14-alpha demethylase (Trypanosoma cruzi (strain CL Brener)) (UniProt Q7Z1V1); settings: BESM, 10 uM; remark: listed apart in the source
[20] = target: Sterol 14-alpha demethylase (Trypanosoma cruzi (strain CL Brener)) (UniProt Q7Z1V1); settings: BESM, 10 uM; remark: listed apart in the source
Trypanosoma cruzi [21] = assay: Antimicrobial activity against Trypanosoma cruzi infected in C3H mouse at 40 mg/kg, ip BID administered 24 hrs post infection measured after 12 days; assay type: functional, organism-based; parameters: dose 40 mg/kg
In short: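 Female C3H mice (7–8 weeks, 17.5–18.0 g, five per group) infected i.p. with 10⁶ tissue-culture trypomastigotes of T. cruzi CA-I/72. Dosing began 24 h postinfection: i.p. in 100 μl of 60% DMSO–40% ddH₂O, twice daily for 30 days. An untreated infected group served as control. Mice were scored for clinical signs (ascitic abdomen, hind-leg weakness) at day 12 postinfection.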

[22] = target: Sterol 14-alpha demethylase (Trypanosoma cruzi (strain CL Brener)) (UniProt Q7Z1V1); settings: BESM, 10 uM; remark: listed apart in the source
[23] = target: Sterol 14-alpha demethylase (Trypanosoma cruzi (strain CL Brener)) (UniProt Q7Z1V1); settings: BESM, 10 uM; remark: listed apart in the source
[24] = target: Sterol 14-alpha demethylase (Trypanosoma cruzi (strain CL Brener)) (UniProt Q7Z1V1); settings: BESM, 10 uM; remark: listed apart in the source
[25] = target: Sterol 14-alpha demethylase (Trypanosoma cruzi (strain CL Brener)) (UniProt Q7Z1V1); settings: BESM, 10 uM; remark: listed apart in the source
[26] = target: Sterol 14-alpha demethylase (Trypanosoma cruzi (strain CL Brener)) (UniProt Q7Z1V1); settings: BESM, 10 uM; remark: listed apart in the source
[27] = target: Sterol 14-alpha demethylase (Trypanosoma cruzi (strain CL Brener)) (UniProt Q7Z1V1); settings: BESM, 10 uM; remark: listed apart in the source
[28] = target: Sterol 14-alpha demethylase (Trypanosoma cruzi (strain CL Brener)) (UniProt Q7Z1V1); settings: BESM, 10 uM; remark: listed apart in the source

Q: How did the inhibition [1] turn out when `CC[C@@H]([C@H](C)O)n1ncn(-c2ccc(N3CCN(c4ccc(OC[C@@H]5CO[C@@](Cn6cncn6)(c6ccc(F)cc6F)C5)cc4)CC3)cc2)c1=O` was run?
A: Active

Q: What about the inhibition [2] of the same compound?
A: Active

Q: And the inhibition [3]?
A: Active

Q: And the inhibition [4]?
A: inactive

Q: And the inhibition [5]?
A: Active

Q: What about the inhibition [6] of the same compound?
A: Active

Q: What about the inhibition [7] of the same compound?
A: inactive

Q: What about the inhibition [8] of the same compound?
A: Active

Q: What about the inhibition [9] of the same compound?
A: Active

Q: And the inhibition [10]?
A: Active

Q: And the inhibition [11]?
A: Active

Q: What about the inhibition [12] of the same compound?
A: Active

Q: What about the inhibition [13] of the same compound?
A: inactive

Q: What about the inhibition [14] of the same compound?
A: inactive

Q: What about the inhibition [15] of the same compound?
A: Active

Q: And the inhibition [16]?
A: Active

Q: Which Activity (Trypanosoma cruzi [17]) does the source give for `CN1CCN(C(=O)N[C@@H](Cc2ccccc2)C(=O)N[C@H](/C=C/S(=O)(=O)c2ccccc2)CCc2ccccc2)CC1` here?
A: Active

Q: With `CC1CCC(C(=O)NC(Cc2c[nH]c3ccccc23)C(=O)Nc2ccncc2)CC1` (centres undefined) as the compound, how does the inhibition [1] read?
A: Active

Q: And the inhibition [3]?
A: Active

Q: And the inhibition [18]?
A: Active

Q: What about the inhibition [19] of the same compound?
A: inactive

Q: What about the inhibition [20] of the same compound?
A: Active

Q: What about the Activity (Trypanosoma cruzi [21]) of the same compound?
A: Active

Q: And the inhibition [22]?
A: Active

Q: And the inhibition [23]?
A: Active

Q: And the inhibition [24]?
A: Active

Q: And the inhibition [5]?
A: Active

Q: And the inhibition [6]?
A: Active

Q: And the inhibition [25]?
A: inactive

Q: And the inhibition [26]?
A: inactive

Q: And the inhibition [27]?
A: Active

Q: What about the inhibition [9] of the same compound?
A: Active

Q: And the inhibition [11]?
A: Active

Q: And the inhibition [28]?
A: inactive
